Experimental data published in ChEMBL document CHEMBL1681758, “Synthesis and in vitro anti-HSV-1 activity of a novel Hsp90 inhibitor BJ-B11” (Bioorg Med Chem Lett, 2011).
Active and inactive are the calls of the source. The rule behind the calls is not given here.

Assays:
[1] = Cytotoxicity against african green monkey Vero cells by MTT assay; type: cell-based; settings: chlorocebus sabaeus
How it was run: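 Vero cells; MTT viability read-out. CC50 taken as concentration reducing cell viability by 50%. Mean ± SD of three independent experiments.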

[2] = system: Human alphaherpesvirus 1; assay: Antiviral activity against HSV1 infected in african green monkey Vero cells assessed as log reduction of viral yield at 1 uM after drug washout by plaque assay; type: functional
How it was run: (§1)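 HSV-1 at MOI = 1 in Vero cells, compound at 1 µM in time-of-addition and time-of-removal schedules. Cultures harvested at 24 hpi; virus yield titrated by plaque assay.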

[3] = system: Human alphaherpesvirus 1; assay: Antiviral activity against HSV1 infected in african green monkey Vero cells assessed as log reduction of viral yield at 1 uM treated after 6 hrs post infection by plaque assay; type: functional; how it was run: as §1
[4] = system: Human alphaherpesvirus 1; assay: Antiviral activity against HSV1 infected in african green monkey Vero cells assessed as log reduction of viral yield at 1 uM treated after 9 hrs post infection by plaque assay; type: functional; how it was run: as §1
[5] = system: Human alphaherpesvirus 2; assay: Antiviral activity against HSV2 infected in african green monkey Vero cells assessed as inhibition of viral replication by plaque reduction assay; type: functional, organism-based; settings: Human alphaherpesvirus 2, Vero
How it was run: (§2)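 Vero cells; plaque reduction assay at concentrations found non-cytotoxic by MTT. EC50 is the concentration inhibiting 50% of HSV replication. Mean ± SD of three independent experiments.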

[6] = system: Human alphaherpesvirus 1; assay: Antiviral activity against HSV1 infected in african green monkey Vero cells assessed as reduction of UL54 expression at 1 uM after up to 24 hrs by RT-PCR analysis; type: functional, organism-based
How it was run: (§3)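 Vero monolayer infected with HSV-1 (MOI = 1) with or without 1 µM compound. RNA extracted at 3, 6 and 12 hpi, reverse transcribed, and serially diluted cDNA used for real-time PCR of UL54, UL52 and UL27. Mean ± SD, n = 3; Student's t-test against untreated controls.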

[7] = system: Human alphaherpesvirus 1; assay: Antiviral activity against HSV1 infected in african green monkey Vero cells assessed as reduction of UL27 expression at 1 uM after up to 24 hrs by RT-PCR analysis; type: functional, organism-based; how it was run: as §3
[8] = system: Human alphaherpesvirus 2; assay: Antiviral activity against HSV2 infected in african green monkey Vero cells assessed as inhibition of virus-induced cytopathic effect; type: functional, organism-based
[9] = system: Human alphaherpesvirus 1; assay: Antiviral activity against HSV1 infected in african green monkey Vero cells assessed as inhibition of virus-induced cytopathic effect; type: functional, organism-based
[10] = Therapeutic index, ratio of CC50 for african green monkey Vero cells to EC50 for HSV1; type: cell-based; settings: read-out: TI
How it was run: (§4)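 TI calculated as CC50 (Vero, MTT) divided by EC50 (Vero, plaque reduction) for the respective HSV type.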

[11] = Therapeutic index, ratio of CC50 for african green monkey Vero cells to EC50 for HSV2; type: cell-based; settings: read-out: TI; how it was run: as §4
[12] = system: Human alphaherpesvirus 1; assay: Antiviral activity against HSV1 infected in african green monkey Vero cells assessed as inhibition DNA synthesis at 1 uM after 24 hrs by RT-PCR analysis; type: functional, organism-based
How it was run: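 Vero monolayer infected with HSV-1 (MOI = 1) with or without 1 µM compound. DNA extracted at 24 hpi; UL52 quantified by real-time PCR. Mean ± SD, n = 3; Student's t-test against untreated controls.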

[13] = system: Human alphaherpesvirus 1; assay: Antiviral activity against HSV1 infected in african green monkey Vero cells assessed as inhibition of viral replication by plaque reduction assay; type: functional, organism-based; settings: Human alphaherpesvirus 1, Vero; how it was run: as §2
[14] = system: Human orthopneumovirus; assay: Antiviral activity against Human respiratory syncytial virus infected in african green monkey Vero cells assessed as inhibition of virus-induced cytopathic effect; type: functional, organism-based
[15] = system: Influenza A virus; assay: Antiviral activity against Influenza A virus H1N1 infected in african green monkey Vero cells assessed as inhibition of virus-induced cytopathic effect; type: functional, organism-based
[16] = system: Human alphaherpesvirus 1; assay: Antiviral activity against HSV1 infected in african green monkey Vero cells assessed as reduction of UL52 expression at 1 uM after up to 24 hrs by RT-PCR analysis; type: functional, organism-based; how it was run: as §3
[17] = system: Human alphaherpesvirus 1; assay: Antiviral activity against HSV1 infected in african green monkey Vero cells assessed as log reduction of viral yield at 1 uM treated after 24 hrs post infection by plaque assay; type: functional; how it was run: as §1
[18] = system: Coxsackievirus B3; assay: Antiviral activity against Coxsackievirus B3 infected in african green monkey Vero cells assessed as inhibition of virus-induced cytopathic effect; type: functional, organism-based

Row | SMILES | CC50 [1] [µM] | PFU/ml [2] | PFU/ml [3] | PFU/ml [4] | EC50 [5] [nM] | Activity [6] | Activity [7] | inhibition [8] | inhibition [9] | selectivity ratio [10] | selectivity ratio [11] | inhibition [12] | EC50 [13] [nM] | inhibition [14] | inhibition [15] | Activity [16] | PFU/ml [17] | inhibition [18]
1 | CC(=O)OC1CCC(Nc2cc(-n3nc(C)c4c3CC(C)(C)CC4=O)ccc2C(N)=O)CC1 (stereo unspecified) | 35.5 | 6.14 | 7.13 | 6.67 | 600 | inactive | Active | Active | Active | 84.5 | 59.2 | Active | 420 | inactive | inactive | Active | 7.09 | inactive
2 | Nc1nc2c(ncn2COCCO)c(=O)[nH]1 [ACYCLOVIR] | > 200 | – | – | – | 1720 | inactive | Active | – | – | > 172 | > 116 | – | 1160 | – | – | Active | – | –
